Sampled rows, rich in hits. Any-hit rate of the full collection: about 3.5%.
MrgX1 allo act – positive allosteric modulators of MrgX1, primary screen, HEK293 cells, Fluo-4 calcium flux; Mas-related G-protein coupled receptor member X1 (Homo sapiens), Q96LB2; FDSS; hits give high values; B-score at 10 µM; 310,000 compounds, 0.63% hits;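 active means plate-corrected calcium response at least 3 library SD above typical, normal starting fluorescence, not activating the receptor alone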;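 further: compound read alongside a low EC10 to EC30 dose of BAM8-22 agonist; peak minus trough fluorescence over baseline measured at the second addition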
Target sequence (Q96LB2 whole entry, looked up): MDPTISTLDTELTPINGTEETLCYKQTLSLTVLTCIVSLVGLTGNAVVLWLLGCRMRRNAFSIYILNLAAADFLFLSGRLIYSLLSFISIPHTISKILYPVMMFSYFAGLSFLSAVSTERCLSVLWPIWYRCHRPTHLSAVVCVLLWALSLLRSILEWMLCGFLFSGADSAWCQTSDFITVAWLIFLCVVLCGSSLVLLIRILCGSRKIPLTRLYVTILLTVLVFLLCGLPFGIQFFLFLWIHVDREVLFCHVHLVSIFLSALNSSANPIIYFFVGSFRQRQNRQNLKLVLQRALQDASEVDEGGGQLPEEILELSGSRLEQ
MrgX1 antagonist – antagonists of human MrgX1 receptor, primary screen, HEK293 cells, Fluo-4 calcium flux; Mas-related G-protein coupled receptor member X1 (Homo sapiens), Q96LB2; BAM8-22 antagonism; hits give low values; B-score at 10 µM; 310,000 compounds, 1.3% hits;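 active means calcium-response B-score plate-corrected more than 3 library SD below zero, starting fluorescence within 5 deviations, no agonist response on first addition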;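 further: peak minus trough fluorescence over baseline after final BAM8-22 challenge near maximal dose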
MrgX1 ag – agonists of human MrgX1 receptor, primary screen, HEK293 cells, Fluo-4 calcium flux; Mas-related G-protein coupled receptor member X1 (Homo sapiens), Q96LB2; Fluo-4 calcium fluorescence, agonist mode; hits give high values; B-score at 10 µM; 310,000 compounds, 0.44% hits;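 active means calcium response B-score plate-corrected fluorescence ratio at least 3 library SD, with starting fluorescence B-score inside 5 SD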
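Test system: HEK293 cells stably expressing human MrgX1 receptor; Input: fifteen thousand cells per well; Dosing: compound delivered in addition one of three; Schedule: overnight seeding, then 1 h dark dye loading; Technique: Fluo-4 NW calcium fluorescence; Measure: B-scored fluorescence response ratio; Controls: positive and negative controls per plate.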
RGS4 inh – RGS4 inhibitors, primary screen, cell-based, HEK293 M3R inducible RGS4, calcium flux. Fluo-4 calcium flux; hits give high values; triggered by carbachol at its EC20. Regulator of G-protein signaling 4 (Homo sapiens), P49798. B-score at 10 µM. 310,000 compounds, 0.45% hits;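 active means B-score, a plate-corrected calcium signal, over three deviations above library mean, with baseline fluorescence within five deviations of library mean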;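 further: RGS4 expression induced by doxycycline in cells with stable M3 receptor; B-score is computed from the integrated fluorescence ratio over baseline after carbachol; higher B-score means a larger calcium signal and so more RGS4 inhibition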
Target sequence (P49798 whole entry, looked up): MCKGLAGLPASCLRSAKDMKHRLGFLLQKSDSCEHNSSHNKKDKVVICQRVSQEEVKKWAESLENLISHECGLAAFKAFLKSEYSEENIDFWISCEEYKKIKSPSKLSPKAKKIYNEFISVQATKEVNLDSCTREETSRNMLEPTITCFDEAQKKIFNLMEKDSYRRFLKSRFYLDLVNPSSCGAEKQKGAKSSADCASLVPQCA
RGS4 act – RGS4 potentiators or activators, primary screen, cell-based, HEK293 M3R inducible RGS4, calcium flux; 310,000 compounds, 0.92% hits; AID 463111, 2010; carbachol calcium flux Fluo4; hits give low values; B-score at 10 µM;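 active means B-score of the integrated calcium signal more than 4 SD below the library mean, with starting fluorescence not abnormally high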;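 further: negative B-score means reduced calcium response which marks RGS4 activation or potentiation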
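Material: Inducible-RGS4 HEK293 cells carrying M3 receptor; also added: carbachol at ECmax as muscarinic agonist stimulus; incubation: compound preincubation 20 min at room temperature before agonist; signal: Fluo4-AM (2 µM) calcium-flux fluorescence, kinetic read; measure: integrated calcium ratio converted to B score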
Numbers stand for hits; - = inactive; . = no result shown.

SMILES	MrgX1 allo act	MrgX1 antagonist	MrgX1 ag	RGS4 inh	RGS4 act
O=[N+]([O-])c1ccc(O)c(C=Nc2ccc3c(c2)OCCO3)c1	-	-	-	-	-
O=C(COC(=O)c1cc(Br)ccc1O)NC1CCCCCC1	-	-	-	-	-
O=C(c1ccccc1[N+](=O)[O-])N1CC2C3C=CC(C3)C2C1 (stereo not given)	-	-	-	-	-7.1
Cc1cccc2sc(NC(=O)C3CCN(S(=O)(=O)c4cc([N+](=O)[O-])ccc4Cl)CC3)nc12	-	-6.8	-	-	-
Cc1cccc(CSc2nc3c(c(-c4cccs4)c2C#N)CN(C)CC3)c1	8.7	-	-	-	-
O=C(N/N=C/c1ccc(O)cc1)c1ccc(COc2cc(Cl)ccc2Cl)o1	-	-5.24	-	-	-
C/C(=C\C(=S)Nc1ccccc1)Nc1cccc2ccccc12	-	-	-	-	-
N#Cc1nc(COc2ccccc2)oc1N1CCOCC1	-	-	-	-	-7.22
Cc1cccc(N2CCN(C(=O)c3ccc(CS(=O)Cc4cccc(Cl)c4)o3)CC2)c1C (stereo not given)	-	-	-	-	-10
Cc1ccc(C(=O)CSc2nnc(-c3ccco3)n2C)cc1	-	-	-	-	-
CCn1c(C)cc(/C=C2/SC(=S)N(CC(=O)O)C2=O)c1C	17	-	-	-	-
CCc1ccc([C@@H]2CC=C(C(=O)O)[C@H](c3ccccc3F)N2S(=O)(=O)c2ccc(C)cc2)cc1	6.8	-	-	.	.
CCc1cc2c3c(c(=O)oc2cc1O)CCCC3	-	-5.5	-	-	-
Cc1nc2nc(-c3cccs3)[nH]c2cc1Br	-	-	-	-	-
COn1c(SC(C)C)nc2ccccc2c1=O	9.2	-	-	-	-
COc1ccc(OC)c(NC(=O)CCN2CC(C)OC(C)C2)c1 (stereo not given)	-	-	-	-	-
CCOC(=O)c1cc2c(=O)n3ccccc3nc2n(Cc2ccco2)c1=NC(=O)c1ccccc1OCC	-	-	-	-	-
COc1nc(N/N=C/c2ccc(C)cc2)nc(N2CCCCC2)n1	-	-	-	-	-
Cc1ncc(CO)c2c1Oc1nc(-c3ccccc3)nc(SCC(=O)N(C)c3ccccc3)c1C2	10	-	-	-	-8.1
FC(F)(F)c1cccc(CNC(=S)Nc2ccccc2)c1	-	-	-	-	-
CS(=O)(=O)c1ccc2c(c1)sc1nc(=O)c(/C=C3/C=CC(=O)C(O)=C3)c(N)n12	27.7	-	-	-	-
COc1cccc(C(C)N(C)Cc2nc(-c3ccoc3)oc2C)c1 (stereo not given)	-	-	-	-	-
CCOC(=O)N1CCC(N2C(=O)c3ccc(C(=O)O)cc3C2=O)CC1	-	-	-	-	-
COc1ccc(-c2csc(NC(=O)c3ccccc3F)c2C(=O)O)cc1	-	-	-	-	-
CCOC(=O)c1c(C)[nH]c(C2=NNC(=Nc3cccc(Cl)c3)SC2)c1C	22	-	-	-	-
SMILES	MrgX1 allo act	MrgX1 antagonist	MrgX1 ag	RGS4 inh	RGS4 act
CN(C)CCCn1c(SCC(=O)Nc2nc(-c3cccc(Br)c3)cs2)nc2ccccc2c1=O	-	-	-	-	-
O=C(CSc1nnnn1-c1cccc(Cl)c1)Nc1ccc2c(c1)CCC2	-	-	-	-	-
COc1ccc(CN(C)C(=O)c2cc(-c3ccccc3)nc3ccc(C)cc23)c(OC)c1OC	-	-	-	-	-7.2
N#CCCN(Cc1cccnc1)S(=O)(=O)c1ccc(S(=O)(=O)NC2CCCCC2)cc1	-	-5.6	-	-	-
Cc1ccccc1Nc1nnc(-c2ccc(C(=O)NCCO)cc2)c2ccccc12	-	-	-	-	-
O=C(CNc1ccccc1)NN=C1CCCC1	-	-	-	-	-
CN(Cc1nccn1C)C(=O)c1ccc(OC2CCN(CCc3ccccc3)CC2)cc1	-	-	-	-	-
COc1ccc(CCNC(=O)C(=O)NCC2CCCN2S(=O)(=O)c2ccccc2)cc1OC (stereo not given)	-	-	-	-	-9.4
COc1cccc(C(=O)NC(=S)Nc2ccc(N3CCCC3)cc2)c1	-	-	-	-	-
CCCCn1nnnc1SCC(=O)NNC(=O)C1CCCCC1	-	-5.1	-	-	-
COc1ccc(C(=O)N/N=C(/C)c2cccc(NC(=O)c3ccncc3)c2)cc1OC	-	-	-	-	-7
COc1ccc(Cc2nnc(Cl)c3ccccc23)cc1OC	-	-	-	-	-
Cc1ccc(SCC(=O)Nc2ccc(N3CCN(C)CC3)c(F)c2)c(C)c1	-	-	-	-	-7.6
O=C(c1cc(-c2ccccc2Cl)nc2ccccc12)N1CCN(c2ccccc2O)CC1	-	-	-	-	-7.6
CSc1ccc(/C=C/C(=O)c2ccc(NC(C)=O)cc2)cc1	-	-	-	-	-
Cc1ccc(F)cc1NC(=O)C1CC(=O)N(CCc2ccccc2)C1 (stereo not given)	-	-	-	-	-
Cc1cccc(N2CCN(C(=O)CCCn3c(=O)c4cccn4c4cccnc43)CC2)c1C	-	-	-	-	-
O=C(NC(=S)Nc1cccnc1Cl)c1ccc(Cl)cc1	9.5	-	-	-	-
COc1cccc(CN(C)C(=O)c2cc(-c3ccc(F)cc3)nc3ccccc23)c1	-	-15	-	-	-8.1
c1cc2c3c(cccc3c1)C(N1CCCCCC1)=N2	-	-	-	-	-7.4
CC(C)C(=O)N1CCN(c2ccccc2NC(=S)NC(=O)Cc2ccccc2)CC1	-	-	-	-	-
CCC(=O)Oc1ccc(C2NC(=O)c3ccccc3O2)cc1OC (stereo not given)	-	-	-	-	-7.6
COc1ccc(/C=C2\C(=O)ON=C2c2cccc([N+](=O)[O-])c2)cc1	-	-	-	6.8	-
Cc1cccc(-n2c(SCc3cc(=O)n4ccsc4n3)nc3ccccc32)c1	-	-	-	-	-7.4
Cc1ccc(-c2c(C#N)c(N)nc3c2CCCCC3)o1	-	-	-	-	-
SMILES	MrgX1 allo act	MrgX1 antagonist	MrgX1 ag	RGS4 inh	RGS4 act
CC(C(=O)NCc1ccco1)c1ccc([N+](=O)[O-])cc1 (stereo not given)	-	-4.5	-	-	-
Cc1cccn2c(=O)c3cc(C(=O)NCCc4ccccc4)c(=N)n(Cc4ccco4)c3nc12	-	-	-	-	-8.6
O=C(COC(=O)c1ccc(O)cc1)Nc1ccc(OC(F)F)cc1	-	-	-	-	-
Cc1ccc2c(NC(=O)c3ccco3)cccc2n1	-	-	-	-	-
CCOc1ccc(NC(=O)CN(C)C(=O)Cc2c(C)nc3ccccc3c2C)cc1OCC	-	-	-	-	-
Cc1[nH]n(-c2ccccc2)c(=O)c1C(c1ccc(O)c([N+](=O)[O-])c1)c1c(C)[nH]n(-c2ccccc2)c1=O	-	-	-	5.1	-
COC(=O)c1cc(=O)n(CCc2ccccc2F)c(=Nc2ccc(F)c(Cl)c2)s1	-	-	-	-	-

Screening data deposited in PubChem BioAssay by Johns Hopkins Ion Channel Center.
